The target in data set [1] is T1, Toll-like receptor 4 (Mus musculus) (UniProt Q9QUK6).
T1 sequence (whole entry): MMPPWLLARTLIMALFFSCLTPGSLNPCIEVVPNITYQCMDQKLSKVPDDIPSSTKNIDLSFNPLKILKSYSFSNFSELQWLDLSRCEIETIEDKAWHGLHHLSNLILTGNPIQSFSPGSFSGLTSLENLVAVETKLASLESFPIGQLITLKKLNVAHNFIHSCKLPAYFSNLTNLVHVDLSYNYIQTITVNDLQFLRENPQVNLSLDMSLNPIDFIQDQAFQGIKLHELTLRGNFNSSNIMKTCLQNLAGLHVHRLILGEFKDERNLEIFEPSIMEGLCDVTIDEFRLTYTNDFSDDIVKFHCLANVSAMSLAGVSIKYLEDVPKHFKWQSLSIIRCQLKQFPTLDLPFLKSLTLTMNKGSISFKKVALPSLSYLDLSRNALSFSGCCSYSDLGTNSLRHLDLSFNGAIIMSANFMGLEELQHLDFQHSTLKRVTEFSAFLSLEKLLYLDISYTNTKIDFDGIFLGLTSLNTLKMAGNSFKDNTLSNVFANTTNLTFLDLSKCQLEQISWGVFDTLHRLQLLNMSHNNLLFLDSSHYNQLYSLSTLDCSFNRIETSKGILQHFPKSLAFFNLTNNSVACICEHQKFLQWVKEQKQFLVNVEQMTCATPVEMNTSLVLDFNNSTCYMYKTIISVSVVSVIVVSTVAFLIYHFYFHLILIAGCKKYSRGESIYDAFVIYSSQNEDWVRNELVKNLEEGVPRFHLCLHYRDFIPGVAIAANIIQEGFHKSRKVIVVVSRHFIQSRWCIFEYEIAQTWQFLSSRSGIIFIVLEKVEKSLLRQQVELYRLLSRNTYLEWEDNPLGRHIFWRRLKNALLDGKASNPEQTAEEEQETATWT
The experiment in a line: Agonist activity at TLR4 in thioglycollate-elicited mouse peritoneal macrophages assessed as induction of IL-6 production in after 18 hrs by ELISA. In kind it is functional. The gist of the method: (§1)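 Thioglycollate-elicited mouse peritoneal macrophages were plated at 2×10^5 cells/well in RPMI-1640 with 10% fetal calf serum and penicillin-streptomycin. They were incubated 18 h at 37°C, 5% CO2 with compound, with or without 10 ng/ml LPS. IL-6 in the supernatant was measured by ELISA. Data are representative of at least two replicate experiments, and significance was tested by ANOVA.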
(In an ELISA, binding on a coated surface is turned into a signal by an enzyme label.)

The nature of data set [2]: Cytotoxicity against mouse peritoneal macrophages assessed as cell viability by trypan blue exclusion assay. The data set is classed as cell-based. To be noted: peritoneal macrophage cell. The gist of the method: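 Thioglycollate-elicited mouse peritoneal macrophages were plated at 2×10^5 cells/well in supplemented RPMI-1640. They were exposed to compound, with or without 10 ng/ml LPS, for 18 h at 37°C, 5% CO2. Viability was then scored by trypan blue exclusion.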

The target of a further data set is T2, Toll-like receptor 4 (Mus musculus, UniProt Q9QUK6).
T2 sequence (Q9QUK6 whole entry): T1 sequence (whole entry)
Nature of the data set: (§2) Inhibition of LPS-induced TLR4 activation in thioglycollate-elicited mouse peritoneal macrophages assessed as inhibition of IL-6 production after 18 hrs by ELISA. The essentials: as §1

Data set [3] deals with Toll-like receptor 4 (Homo sapiens) (UniProt O00206). Nature of the data set: Partial agonist activity at TLR4 transfected in Sf9 insect cells assessed as inhibition of LPS-mediated sTLR4/MD2 homodimerization after 1 hr by native PAGE. In kind it is functional, cell-based. The gist of the method:
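The sTLR4 ectodomain/MD-2 complex was co-expressed in Hi5 insect cells from baculovirus made in SF9 cells. It was purified by Ni-NTA and Strep-Tactin affinity, tag removal with thrombin, and size exclusion. After 1 h at room temperature, the mixture was resolved by native PAGE on a 4–20% gel at pH 8.8.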

Data set [4] deals with Sf9. The experiment in a line: Competitive binding affinity at MD1 transfected in Sf9 insect cells after 1 hr by native PAGE in presence of LPS. In kind it is cell-based. The essentials:
(§3)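 MD-1 was expressed by baculovirus and purified by Ni-NTA affinity, anion exchange and gel filtration. It was combined with compound and then LPS in 20 mM Hepes pH 7.4/150 mM NaCl. After 1 h at room temperature, the mixture was analysed by native PAGE on a 4–20% gradient gel at pH 8.8.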

Another data set relates to Macrophage. The experiment in a line: Induction of IL-6 production in TLR4-deficient mouse macrophages. In kind it is functional, cell-based.
Data set [5] concerns Sf9. The experiment in a line: Binding affinity at MD1 transfected in Sf9 insect cells after 1 hr by native PAGE. The data set is classed as cell-based. The essentials:
as §3

The target of data set [6] is T1, Toll-like receptor 4 (Mus musculus). Described as §2. The essentials: as §1
Data set [7] has the same target. Nature of the data set: Enhancement of LPS-induced TLR4 activation in mouse peritoneal macrophages assessed as IL-6 production at 0.6 to 19.2 uM after 18 hrs by ELISA. The gist of the method: as §1

Calls of active or inactive are those of the source. The calls are words filed in the database; no cut-off is given here.

In general, IC50 refers to the concentration that inhibits the measured activity by half.

Toll-like receptor 4 (Homo sapiens), sequence (O00206 whole entry, the tested form may be a part): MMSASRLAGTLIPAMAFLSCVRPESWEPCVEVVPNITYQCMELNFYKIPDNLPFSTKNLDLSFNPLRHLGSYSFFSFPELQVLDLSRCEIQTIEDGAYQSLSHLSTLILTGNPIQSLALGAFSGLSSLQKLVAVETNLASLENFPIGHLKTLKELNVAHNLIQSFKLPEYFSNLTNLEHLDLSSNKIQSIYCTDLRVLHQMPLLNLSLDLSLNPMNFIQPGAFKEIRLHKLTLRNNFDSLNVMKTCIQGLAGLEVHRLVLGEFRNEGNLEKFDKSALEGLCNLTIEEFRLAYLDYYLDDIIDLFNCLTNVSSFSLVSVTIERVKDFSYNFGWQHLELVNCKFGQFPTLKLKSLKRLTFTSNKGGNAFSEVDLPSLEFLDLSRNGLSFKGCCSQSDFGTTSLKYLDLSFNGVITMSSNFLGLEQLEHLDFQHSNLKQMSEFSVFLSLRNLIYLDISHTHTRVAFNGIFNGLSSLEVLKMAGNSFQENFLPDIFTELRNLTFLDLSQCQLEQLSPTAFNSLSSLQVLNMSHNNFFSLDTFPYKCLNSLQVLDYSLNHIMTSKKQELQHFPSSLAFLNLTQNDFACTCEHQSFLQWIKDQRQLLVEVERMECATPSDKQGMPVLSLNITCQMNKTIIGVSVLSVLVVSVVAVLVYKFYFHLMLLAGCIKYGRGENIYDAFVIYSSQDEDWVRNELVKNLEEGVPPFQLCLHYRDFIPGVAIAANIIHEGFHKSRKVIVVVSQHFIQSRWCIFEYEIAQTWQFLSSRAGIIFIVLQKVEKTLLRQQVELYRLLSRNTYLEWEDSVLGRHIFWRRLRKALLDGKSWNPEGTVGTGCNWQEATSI

As to `CCCCCCCCCCCCCCCCO[C@H](COC(=O)CCCCCCCCCCCCCCC)COP(=O)(O)OC(CO[C@H]1O[C@H](CO)[C@@H](O)[C@H](O)[C@@H]1O)CO[C@H]1O[C@H](CO)[C@@H](O)[C@H](O)[C@@H]1O`, the Activity in [1] is 923 pg/mL; in data set [2], “Non-toxic”. Moreover, the IC50 on Toll-like receptor 4 came to 42.8 µM.

Consider `CCCCCCCCCCCCCCCC(=O)OC[C@H](COP(=O)(O)O[C@@H]1[C@H](O[C@H]2O[C@H](CO)[C@@H](O)[C@H](O)[C@@H]2O)[C@H](O)[C@@H](O)[C@H](O)[C@H]1O[C@H]1O[C@H](CO)[C@@H](O)[C@H](O)[C@@H]1O)OC(=O)CCCCCCCCCCCCCCC`, for which the Activity was 817 pg/mL in data set [1], “Non-toxic” in [2] and “Dose-dependent effect” in the data set on Sf9 [4]. The result (in data set [3]; in the data set on Sf9 [5]) was Active. Further, the result with Macrophage was inactive. The IC50 at Toll-like receptor 4 is 40.2 µM.

Regarding `CCCCCCCCCCCCCCCC(=O)N[C@H](COC(=O)CCCCCCCCCCCCCCC)COP(=O)(O)O[C@@H]1[C@H](O[C@H]2O[C@H](CO)[C@@H](O)[C@H](O)[C@@H]2O)[C@H](O)[C@@H](O)[C@H](O)[C@H]1O[C@H]1O[C@H](CO)[C@@H](O)[C@H](O)[C@@H]1O`, the Activity in data set [1] was 664 pg/mL; in data set [2], “Non-toxic”. Also, the concentration for half-maximal inhibition (IC50) on Toll-like receptor 4 was found to be 22.7 µM.

`CCCCCCCCCCCCCCCCO[C@H](COC(=O)CCCCCCCCCCCCCCC)COP(=O)(O)O[C@@H]1[C@H](O[C@H]2O[C@H](CO)[C@@H](O)[C@H](O)[C@@H]2O)[C@H](O)[C@@H](O)[C@H](O)[C@H]1O[C@H]1O[C@H](CO)[C@@H](O)[C@H](O)[C@@H]1O`: the Activity in data set [1] was 1460 pg/mL; in data set [2], “Non-toxic”. Also, the inhibition entry in data set [6] was “Dose-dependent effect”. For the same compound, the half-inhibitory concentration (IC50) on Toll-like receptor 4 is 30.3 µM.

For `CCCCCCCCCCCCCCCCOC[C@H](COP(=O)(O)O[C@@H]1[C@H](O[C@H]2O[C@H](CO)[C@@H](O)[C@H](O)[C@@H]2O)[C@H](O)[C@@H](O)[C@H](O)[C@H]1O[C@H]1O[C@H](CO)[C@@H](O)[C@H](O)[C@@H]1O)OC(=O)CCCCCCCCCCCCCCC`, the Activity in data set [1] was 1130 pg/mL; in data set [2], “Non-toxic”. Besides, the IC50 at Toll-like receptor 4 amounted to 28.8 µM.

In the case of `CCCCCCCCCCCCCCCC(=O)OC[C@H](COP(=O)(O)OC(CO[C@H]1O[C@H](CO)[C@@H](O)[C@H](O)[C@@H]1O)CO[C@H]1O[C@H](CO)[C@@H](O)[C@H](O)[C@@H]1O)OC(=O)CCCCCCCCCCCCCCC`, the Activity in [1] is 143 pg/mL; in [2], “Non-toxic”. At Toll-like receptor 4, the half-inhibitory concentration (IC50) amounted to 12.9 µM.

Turning to `CCCCCCCCCCCCCCCCO[C@H](COC(=O)CCCCCCCCCCCCCCC)COP(=O)(O)O[C@@H]1[C@H](O[C@H]2O[C@H](COC(=O)CCCCCCCCCCCCCCC)[C@@H](O)[C@H](O)[C@@H]2O)[C@H](O)[C@@H](O)[C@H](O)[C@H]1O[C@H]1O[C@H](CO)[C@@H](O)[C@H](O)[C@@H]1O`, the Activity was 275 pg/mL in data set [1] and “Non-toxic” in data set [2]. For the same compound, in data set [7], the result was Active.

Turning to `CCCCCCCCCCCCCCCCOC[C@H](COP(=O)(O)O[C@@H]1[C@H](O[C@H]2O[C@H](CO)[C@@H](O)[C@H](O)[C@@H]2O)[C@H](O)[C@@H](O)[C@H](O)[C@H]1O[C@H]1O[C@H](CO)[C@@H](O)[C@H](O)[C@@H]1O)OCCCCCCCCCCCCCCCC`, the figures for the Activity in [1] and in data set [2] were 494 pg/mL and “Non-toxic”, respectively. Moreover, the IC50 at Toll-like receptor 4 amounted to 23.3 µM.

The values are drawn from ChEMBL document CHEMBL1909619, “Synthesis and Toll-like receptor 4 (TLR4) activity of phosphatidylinositol dimannoside analogues” (J Med Chem, 2011).
